Values belong to the substance of their own block, whether it stands above or below them.
Experiments:
kisspeptin = test: SPR binding of RFRP-3 to immobilized kisspeptin; set-up: species or system rat; conditions: Biacore T200
Outline: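 Kisspeptin at 20 µg/ml in sodium acetate pH 5.5 was coupled to a CM5 chip (5,720 RU). Running buffer was PBS-P: 10 mM phosphate, 2.7 mM KCl, 137 mM NaCl, 0.05% P20, pH […]. Test peptide at 3.125–50 µM went over the detection and reference channels at 4 °C: 60 s injection, 15 µl/min, 15 min dissociation. Regeneration used 10 mM glycine-HCl pH 2.0 for 30 s; kinetic parameters were fitted.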

GnRH neurons = conditions: cited from earlier work
mice = conditions: cited from earlier work
LH and FSH = conditions: Japanese quail; cited from earlier work

direct binding to kisspeptin (in words) (kisspeptin): could bind directly to kisspeptin
Substance: RFamide-related peptide-3 [RFRP-3]
secretion of GnRH and expression and secretion of gonadotropin (GnRH neurons): inhibit the secretion of GnRH via its receptor on GnRH neurons, thus acting on the pituitary system to inhibit the expression and secretion of gonadotropin, LH and FSH

Substance: SIKPSAYLPLRFa [GnIH, gonadotropin-inhibitory hormone]
expression levels of glucose transporter 4 (mice): increased the expression levels of glucose transporter 4
food intake (mice): increased food intake
glucose uptake / glucose transporter 8 expression (mice): reduced glucose uptake by downregulating the expression levels of glucose transporter 8
synthesis of triglycerides in adipose tissue (mice): increased the synthesis of triglycerides in adipose tissue
testosterone synthesis (mice): reduced testosterone synthesis
secretion of LH and FSH (LH and FSH): inhibit the secretion of LH and FSH in the brain of Japanese quail

Source: PMC8593914 (Experimental and Therapeutic Medicine, 2021)
